# Assay outcomes: PubChem, Sanford-Burnham Center for Chemical Genomics
# SENP6 block – SENP6 protease inhibition; Recombinant SENP6 catalytic domain, aminoluciferin luminescence; AID 2599; Q9GZR1; inhibition, % at 10 µM; actives 1.8% (n = 330,000);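 active means inhibition above about 50% at the single tested dose, limit read from the data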;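 further: plate controls were DMSO wells with enzyme for no effect and DMSO wells lacking enzyme for full effect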
# SENP7 inh – blocks the human protease SENP7; Q9BQF6; recombinant SENP7, Z-RLRGG-aminoluciferin luminescence, 40 min; inhibition, % at 5 µM; actives 1.5% (n = 330,000);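 active means inhibition above about 50% at the single test dose, limit read from the data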;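 further: plate controls were DMSO with enzyme for no effect and no enzyme buffer wells for full effect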
# SENP8 block-1 – inhibitors of human SENP8 protease; actives 0.64% (n = 360,000); inhibition, % at 20 µM; AID 602440; Q96LD8; recombinant SENP8, Nedd8 substrate fluorescence; in the data active means inhibition mostly above about 40%, no sharp cut-off; inactive means mostly below about 27%
# SENP8 block-2 – blocks the human protease SENP8. purified SENP8, Z-RLRGG-aminoluciferin cleavage, luminescence. actives 1.2% (n = 330,000). Q96LD8. AID 2540. inhibition, % at 10 µM; in the data active means inhibition above about 50%
# UBC13 polyUb – inhibitors of human UBC13 polyubiquitin chain formation | inhibition, % at 20 µM | actives 0.47% (n = 330,000) | P61088 | TR-FRET; in the data active means inhibition above about 45%, passing the limit was not always enough
# Apaf-1 inh – human Apaf-1 inhibition; O14727; reconstituted apoptosome caspase-3 activity, DEVD-Rh110 fluorescence; inhibition, % at 20 µM; actives 0.71% (n = 330,000); active means inhibition of at least 40% at 20 µM;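 further: plate controls were DMSO wells for no effect and DEVD-CHO caspase inhibitor wells for full effect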
# Target sequence (O14727 whole entry, looked up): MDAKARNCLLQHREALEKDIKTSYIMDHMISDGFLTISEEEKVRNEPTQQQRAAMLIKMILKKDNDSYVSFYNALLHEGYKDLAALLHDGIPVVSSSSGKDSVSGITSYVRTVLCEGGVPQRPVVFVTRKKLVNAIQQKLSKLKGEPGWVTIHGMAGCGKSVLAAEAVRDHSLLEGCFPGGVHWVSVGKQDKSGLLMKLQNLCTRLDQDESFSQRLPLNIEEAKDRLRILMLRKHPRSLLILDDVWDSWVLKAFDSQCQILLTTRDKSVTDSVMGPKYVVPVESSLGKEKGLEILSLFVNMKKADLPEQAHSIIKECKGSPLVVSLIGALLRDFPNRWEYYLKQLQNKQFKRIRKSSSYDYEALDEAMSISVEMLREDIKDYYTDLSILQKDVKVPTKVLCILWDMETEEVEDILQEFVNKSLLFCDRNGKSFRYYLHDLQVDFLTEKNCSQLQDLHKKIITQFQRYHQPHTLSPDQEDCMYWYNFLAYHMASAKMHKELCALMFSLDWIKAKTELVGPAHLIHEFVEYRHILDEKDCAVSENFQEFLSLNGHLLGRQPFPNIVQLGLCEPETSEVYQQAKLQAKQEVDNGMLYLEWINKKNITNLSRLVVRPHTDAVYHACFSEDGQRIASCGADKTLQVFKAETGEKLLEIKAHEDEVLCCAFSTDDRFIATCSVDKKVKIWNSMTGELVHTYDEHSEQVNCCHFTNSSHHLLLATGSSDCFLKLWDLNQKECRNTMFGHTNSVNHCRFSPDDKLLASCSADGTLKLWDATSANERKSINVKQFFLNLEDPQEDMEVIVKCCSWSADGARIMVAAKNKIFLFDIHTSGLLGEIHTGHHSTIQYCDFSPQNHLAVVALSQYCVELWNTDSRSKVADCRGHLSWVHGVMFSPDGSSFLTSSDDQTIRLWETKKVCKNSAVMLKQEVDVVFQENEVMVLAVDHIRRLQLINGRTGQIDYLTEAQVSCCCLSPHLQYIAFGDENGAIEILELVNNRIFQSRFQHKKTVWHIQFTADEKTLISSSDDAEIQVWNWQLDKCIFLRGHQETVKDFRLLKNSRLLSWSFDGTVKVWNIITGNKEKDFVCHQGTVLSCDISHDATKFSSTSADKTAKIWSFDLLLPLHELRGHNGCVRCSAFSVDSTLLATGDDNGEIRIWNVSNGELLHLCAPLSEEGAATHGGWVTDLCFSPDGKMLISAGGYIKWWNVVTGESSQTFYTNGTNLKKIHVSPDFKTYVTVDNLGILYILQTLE
#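 Material: reconstituted apoptosome with Apaf-1, cytochrome c, caspase-9, procaspase-3, dATP; medium: pH 7.5 Hepes buffer with CHAPS, BSA, DTT; also added: cytochrome c and DEVD-Rh110 substrate; timing: 30 min plus 50 min, RT; signal: Rh110 fluorescence intensity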
# SENP8 inh conf – SENP8 (human) inhibition, single concentration confirmation; actives 15% (n = 1,400); AID 624319; shares compounds with SENP8 block-1; inhibition, % at 25 µM; purified SENP8, Nedd8-AMC/pro-Nedd8 cleavage fluorescence, 30 min; in the data active means inhibition mostly above about 39%, no sharp cut-off; inactive means mostly below about 34%
# The depositor's hits bear a star; i = inactive; . = not tested or not shown. Shown are actives, neighbours in structure and some others; about 3.1% of the full set was active somewhere.
SMILES,SENP6 block,SENP7 inh,SENP8 block-1,SENP8 block-2,UBC13 polyUb,Apaf-1 inh,SENP8 inh conf
CCCC1CCC(=NNC(=O)CNc2ccc(OC)cc2)CC1 (stereo not drawn),-7,0,59*,0,6,-16,13
CCOC(=O)c1ccc(NC(=O)c2nc[nH]c2C(=O)N[C@H](C)CO)cc1,.,.,5,.,.,.,.
CCN(CC)CCCOC(=O)C(c1ccccc1)c1ccccc1,-14,3,62*,4,11,-3,18
CCNC(=O)N(C)c1c(CC)nc2ccc(C(=O)N3CCN(C(=O)c4ccco4)CC3)cn12,.,.,14,.,.,.,.
COc1ccccc1Cc1c(-c2cccc(Cl)c2)nc2ccc(Br)cn12,.,.,-37,.,.,.,.
CCc1nc2ccc(C(=O)NCCCN(C)C)cn2c1N(CC)CCOC,.,.,13,.,.,.,.
CC(=O)Nc1cc(-c2cccc(C(=O)NCCN(C)C)c2)cn2c(-c3cccc(C(F)(F)F)c3)cnc12,.,.,-282,.,.,.,.
CCc1nc2ccc(C(=O)Nc3cccc(NS(C)(=O)=O)c3)cn2c1N(CCC(C)C)CCN(C)C,.,.,8,.,.,.,.
COc1ccc(Cl)cc1NC(=O)c1cnc2sccn2c1=O,-12,-15,-309,-8,15,2,.
CCCN(CC(=O)Nc1ccccc1C)C(=O)C1CC(=O)N(c2ccccc2OCC)C1 (stereo not drawn),.,.,4,.,.,.,.
CCc1ccc(CN2CCC(Oc3cc(C(=O)NC4CC4)ccc3OC)CC2)cc1,.,.,6,.,.,.,.
COc1cc(O)c2c(c1)OC(c1ccc(O)cc1)CC2=O (stereo not drawn),-9,0,74*,6,4,-6,18
CC(=O)c1cccc(NC(=O)COC(=O)c2ccc3c(c2)OCCO3)c1,-1,5,42*,-3,14,-32,-3
COc1cccc(Cn2cnc(-c3ccccc3OC)c2C2CC2)c1,.,.,-28,.,.,.,.
O=C(c1ccc([N+](=O)[O-])o1)N1CCN(Cc2ccccc2)CC1,-4,24,42*,1,-6,0,29
NS(=O)(=O)c1ccc(CCNC(=O)COC(=O)c2ccc([N+](=O)[O-])o2)cc1,16,7,47*,14,-8,2,89*
Cc1ccc2ccccc2c1C(O)c1ncc(-c2ccc(C(F)(F)F)cc2)[nH]1 (stereo not drawn),.,.,5,.,.,.,.
C[C@@H]1CN(C(=O)c2nc3ccc(Cl)cn3c2CN2CCc3sccc3C2)C[C@H](C)O1,8,-4,43*,4,-4,5,21
COC(=O)C1=COC(OC2OC(CO)C(O)C(O)C2O)C2C1C=CC2(O)CO (stereo not drawn),-19,4,41*,-10,-8,-5,5
COc1ccc(OC)c(Nc2nnc(C)c(=O)[nH]2)c1,-23,-8,.,-5,-6,6,.
CN(C)c1ccc(NC(=O)CN2CCC(N3CCCCC3)CC2)cc1,-2,1,42*,4,1,-1,-12
CC1=[N+](C)N(c2ccccc2)C(=O)C1N=C/C=C/c1ccccc1 (stereo not drawn),-21,-7,42*,-11,-9,1,5
CCc1ccc(C(=O)NNc2ccccc2F)cc1,-8,1,26*,1,-1,-12,2
Cc1ccc(NNC(=O)Nc2ccc(Cl)cc2)nn1,-1,5,48*,-6,-4,-2,2
O=C(NCc1cccs1)C1C(=O)Nc2ccccc2C(=O)N1C1CCCC1 (stereo not drawn),.,.,-69,.,.,.,.
O=C(N/N=C/c1ccccn1)c1cccc(S(=O)(=O)N2CCCC2)c1,5,-2,45*,1,-12,i,16
CCN1CCC(O)(/C=C/c2ccc(C(C)C)cc2)C(C(=O)/C=C/c2ccc(C(C)C)cc2)C1 (stereo not drawn),.,.,12,.,.,.,.
COc1ccc(-c2csc(CCN3N=C(C)CC3=O)n2)cc1,27,4,59*,-4,-7,31,62*
